Results gathered from unrelated publications.
Each line is one published result; the experiments were not run side by side.
Target: Cyclin-dependent kinase 11A (CDK11A, Homo sapiens, UniProt Q9UQ88)
Sequence (Q9UQ88 1-783, as in one of the studies): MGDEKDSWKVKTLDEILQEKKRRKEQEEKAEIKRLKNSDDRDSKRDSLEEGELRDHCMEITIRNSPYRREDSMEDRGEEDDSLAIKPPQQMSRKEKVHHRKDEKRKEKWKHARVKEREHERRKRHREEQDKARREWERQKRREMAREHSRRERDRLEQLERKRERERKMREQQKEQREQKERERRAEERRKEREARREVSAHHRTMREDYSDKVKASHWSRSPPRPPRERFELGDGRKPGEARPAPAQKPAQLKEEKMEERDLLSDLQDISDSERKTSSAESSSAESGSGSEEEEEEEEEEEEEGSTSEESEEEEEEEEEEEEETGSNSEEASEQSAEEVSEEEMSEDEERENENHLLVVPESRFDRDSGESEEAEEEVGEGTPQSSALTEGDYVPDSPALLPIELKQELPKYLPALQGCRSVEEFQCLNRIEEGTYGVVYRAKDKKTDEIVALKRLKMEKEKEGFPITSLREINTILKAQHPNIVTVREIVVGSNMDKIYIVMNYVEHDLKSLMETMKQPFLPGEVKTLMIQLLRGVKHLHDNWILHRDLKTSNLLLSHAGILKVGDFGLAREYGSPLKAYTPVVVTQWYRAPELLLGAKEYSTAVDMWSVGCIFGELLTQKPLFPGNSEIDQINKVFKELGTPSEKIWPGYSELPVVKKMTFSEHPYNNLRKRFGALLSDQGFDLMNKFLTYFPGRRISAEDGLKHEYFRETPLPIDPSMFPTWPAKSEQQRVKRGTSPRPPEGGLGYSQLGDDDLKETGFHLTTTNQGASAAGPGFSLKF

SMILES | test | setting | remaining binding
CNC(=O)[C@@H]1CC[C@@H](n2c(-c3ccc4cnccc4c3)nc3ccc(C(=O)NCc4cccc(C(N)=O)c4)cc32)C1 | binding, competition with immobilised ligand | 1 µM | 100%
Cc1noc([C@H]2C[C@@H](c3ccc(C(F)(F)F)cc3)CN(C(=O)N3CCS(=O)(=O)C3)C2)n1 | binding, competition with immobilised ligand | 1 µM | 100%
O=C(c1ccc(Nc2ncc(Cl)c(-c3cc4ccccc4s3)n2)cc1)N1CCC(N2CCCC2)CC1 | binding, competition with immobilised ligand | 1 µM | 85%
O=C(Nc1cccnn1)N1CCC(=Cc2cccc(Oc3ccc(C(F)(F)F)cn3)c2)CC1 | cell-free assay, competition with immobilised ligand | 1 µM | 82%
C[C@@H](c1ccc(-n2cnc3c(N)ncnc32)cc1)N1CCc2nn(C)c(Cc3ccccc3)c2C1=O | binding, competition with immobilised ligand | 0.1 µM | 100%
CN(c1nccc(-c2cnn3ncccc23)n1)C1CC1 | binding | 1 µM | 100%
O=C(c1ccc(Nc2nccc(-c3cc4ccccc4s3)n2)cc1)N1CCC(N2CCCC2)CC1 | binding, competition with immobilised ligand | 1 µM | 80%
N[C@H]1CCN(c2nccc(-c3cnn4ncccc34)n2)C1 | binding | 1 µM | 82%
O=C(Nc1c[nH]nc1C(=O)NC1CCNCC1)c1cc(F)cc(F)c1 | binding, competition with immobilised ligand | 1 µM | 100%
CCC(=O)N[C@H]1CC[C@@H](C(=O)N(C)c2ccc(-c3nc4ccccc4o3)cc2)C1 | cell-free assay, competition with immobilised ligand | 1 µM | 97%
Cc1cnc(Nc2ccc(C(=O)N3CCC(N4CCCC4)CC3)cc2)nc1-c1cc2ccccc2s1 | binding, competition with immobilised ligand | 1 µM | 100%
COc1ccnn2ncc(-c3ccnc(N(C)C)n3)c12 | binding | 1 µM | 100%
CN1CCN(c2cnc3c(C4CCN(C(=O)c5ccc(OC(F)(F)F)cc5N)CC4)ncnc3c2)CC1 | binding, competition with immobilised ligand | 1 µM | 61%
Nc1ncc2c(n1)-c1c([nH]c3ccc(C#CC4CC4)cc13)CCCC2 | binding, competition with immobilised ligand | 1 µM | 93%
C[C@@H]1CCN(c2nccc(-c3cnn4ncccc34)n2)C1 | binding | 1 µM | 85%
CNC(=O)c1ccc(Nc2ncc(C(F)(F)F)c(NCc3nccnc3N(C)S(C)(=O)=O)n2)cc1 | binding, competition with immobilised ligand | 0.1 µM | 77%
F[C@@H]1CCN(c2nccc(-c3cnn4ncccc34)n2)C1 | binding | 1 µM | 100%
COc1ncc2cc3ccccc3nc2c1C#N | binding, competition with immobilised ligand | 5 µM | 93%
NS(=O)(=O)c1cc(NC(=O)C2(c3ccccc3Cl)CC2)ccc1Oc1cccc(Cl)c1 | binding, competition with immobilised ligand | 1 µM | 73%
CN(C)c1nccc(-c2cnn3ncccc23)n1 | binding | 1 µM | 92%
